Data on one compound can be found in paper PMC4107104 (Hippocampus, 2014).

In one assay the target is recombinant human HDAC 3 (Homo sapiens, UniProt O15379). The assay is described as follows: HDAC enzyme inhibition assay, HDAC3. The following applies: read-out: In vitro IC50, HD3. It is filed as biochemical. The gist of the method: (§1)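 Recombinant human enzyme incubated at 37°C for 30 min in HDAC assay buffer with 5 μg BSA and fluorogenic substrate 3 (10 μM). Double-strength developer was then added for 20 min at room temperature, and fluorescence was read at ex 360/em 460 nm. The six-point concentration series was run in duplicate. Activity was taken as (F−Fb)/(Ft−Fb), with no-inhibitor as 100% and no-enzyme as 0%, and IC50 came from a sigmoidal nonlinear fit.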
recombinant human HDAC 3, sequence (O15379 whole entry): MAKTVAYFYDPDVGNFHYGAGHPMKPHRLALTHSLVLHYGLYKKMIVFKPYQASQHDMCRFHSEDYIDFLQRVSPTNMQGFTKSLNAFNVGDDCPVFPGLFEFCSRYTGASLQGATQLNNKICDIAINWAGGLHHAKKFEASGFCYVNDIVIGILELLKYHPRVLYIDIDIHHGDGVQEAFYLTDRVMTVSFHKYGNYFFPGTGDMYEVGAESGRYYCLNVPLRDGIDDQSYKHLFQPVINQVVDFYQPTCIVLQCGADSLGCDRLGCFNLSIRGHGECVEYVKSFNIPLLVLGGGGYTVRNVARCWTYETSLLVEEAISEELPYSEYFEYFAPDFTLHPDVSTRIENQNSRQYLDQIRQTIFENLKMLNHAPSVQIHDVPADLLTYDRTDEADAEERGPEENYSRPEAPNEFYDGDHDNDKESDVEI
recombinant human HDAC 3, sequence (Q9Y618 395-489 partner limits assumed): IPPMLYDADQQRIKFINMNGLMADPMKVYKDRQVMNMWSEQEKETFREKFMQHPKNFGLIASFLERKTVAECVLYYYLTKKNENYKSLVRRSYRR

Another assay deals with recombinant human HDAC 1 (Homo sapiens, UniProt Q13547). Description: HDAC enzyme inhibition assay, HDAC1. It is filed as biochemical. The following applies: read-out: In vitro IC50, HD1, NI = no inhibition up to 10 mM tested. The gist of the method: as §1
recombinant human HDAC 1, sequence (Q13547 whole entry): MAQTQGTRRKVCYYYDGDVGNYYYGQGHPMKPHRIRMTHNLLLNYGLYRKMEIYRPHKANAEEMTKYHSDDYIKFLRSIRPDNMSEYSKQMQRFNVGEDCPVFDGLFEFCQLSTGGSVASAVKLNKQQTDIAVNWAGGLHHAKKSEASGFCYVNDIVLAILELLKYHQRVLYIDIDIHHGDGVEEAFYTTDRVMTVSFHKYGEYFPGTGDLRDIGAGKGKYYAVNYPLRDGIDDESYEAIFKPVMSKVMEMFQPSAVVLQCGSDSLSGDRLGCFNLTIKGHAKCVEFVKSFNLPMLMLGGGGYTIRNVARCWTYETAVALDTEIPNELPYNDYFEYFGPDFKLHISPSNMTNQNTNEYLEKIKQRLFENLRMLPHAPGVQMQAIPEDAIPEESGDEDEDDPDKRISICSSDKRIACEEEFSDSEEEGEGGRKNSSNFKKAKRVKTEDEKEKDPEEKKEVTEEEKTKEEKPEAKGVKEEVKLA
The subject of another assay is contextual fear memory. Description: Contextual fear conditioning, 24 hr retention. The assay is classed as in vivo, Long-Evans rats. The following applies: 1.2 g/kg i.p. 1 hr prior to CFC training.
Assay [1] concerns hippocampal histone H3 and H4 acetylation. Description: Brain/hippocampal histone acetylation after i.p. injection. It is filed as in vivo, Long-Evans rats.
A further assay addresses recombinant human HDAC 2 (Homo sapiens, UniProt Q92769). The assay is described as follows: HDAC enzyme inhibition assay, HDAC2. It is filed as biochemical. As to conditions: read-out: In vitro IC50, HD2. An outline of the steps: as §1
The target of a further assay is T1, recombinant human HDAC 8 (Homo sapiens, UniProt Q9BY41).
T1 sequence (Q9BY41 1-377): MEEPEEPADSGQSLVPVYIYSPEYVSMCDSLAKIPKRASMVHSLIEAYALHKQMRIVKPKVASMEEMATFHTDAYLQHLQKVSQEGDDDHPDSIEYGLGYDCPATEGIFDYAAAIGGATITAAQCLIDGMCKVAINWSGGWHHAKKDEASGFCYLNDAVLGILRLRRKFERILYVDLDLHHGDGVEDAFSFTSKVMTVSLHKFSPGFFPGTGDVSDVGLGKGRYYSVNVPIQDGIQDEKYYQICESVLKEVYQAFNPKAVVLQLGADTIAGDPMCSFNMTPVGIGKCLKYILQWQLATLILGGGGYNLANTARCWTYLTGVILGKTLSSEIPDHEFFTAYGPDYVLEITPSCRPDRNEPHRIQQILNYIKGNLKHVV
Description: HDAC enzyme inhibition assay, HDAC8. The assay is classed as biochemical. The following applies: read-out: In vitro IC50, HD8. An outline of the steps: as §1

The target in assay [2] is T2, recombinant human HDAC 11 (Homo sapiens, UniProt Q96DB2).
T2 sequence (Q96DB2 1-347): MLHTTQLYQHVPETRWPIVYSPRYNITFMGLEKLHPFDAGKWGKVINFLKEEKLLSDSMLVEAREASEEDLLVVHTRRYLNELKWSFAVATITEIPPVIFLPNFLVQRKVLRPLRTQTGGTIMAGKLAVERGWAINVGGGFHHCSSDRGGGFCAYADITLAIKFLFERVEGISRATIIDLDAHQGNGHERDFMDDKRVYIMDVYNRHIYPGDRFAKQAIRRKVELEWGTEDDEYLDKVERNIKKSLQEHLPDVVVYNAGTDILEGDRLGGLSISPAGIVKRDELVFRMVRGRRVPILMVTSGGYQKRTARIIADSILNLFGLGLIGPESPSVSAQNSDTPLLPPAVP
Description: HDAC enzyme inhibition assay, HDAC11. The assay is classed as biochemical. The following applies: read-out: In vitro IC50, HD11. The gist of the method:
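Recombinant human enzyme incubated for 60 min at 37°C in HDAC assay buffer containing 5 μg BSA and substrate 3 at 10 μM. Developer (double strength) was added for 20 min at room temperature, and fluorescence was read at 360/460 nm. Six concentrations were tested in duplicate. Percent activity was normalised between no-inhibitor (100%) and no-enzyme (0%) wells, and IC50 came from sigmoidal nonlinear regression.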

Assay [3] addresses T3, recombinant human HDAC 10 (Homo sapiens, UniProt Q969S8).
T3 sequence (Q969S8 1-669): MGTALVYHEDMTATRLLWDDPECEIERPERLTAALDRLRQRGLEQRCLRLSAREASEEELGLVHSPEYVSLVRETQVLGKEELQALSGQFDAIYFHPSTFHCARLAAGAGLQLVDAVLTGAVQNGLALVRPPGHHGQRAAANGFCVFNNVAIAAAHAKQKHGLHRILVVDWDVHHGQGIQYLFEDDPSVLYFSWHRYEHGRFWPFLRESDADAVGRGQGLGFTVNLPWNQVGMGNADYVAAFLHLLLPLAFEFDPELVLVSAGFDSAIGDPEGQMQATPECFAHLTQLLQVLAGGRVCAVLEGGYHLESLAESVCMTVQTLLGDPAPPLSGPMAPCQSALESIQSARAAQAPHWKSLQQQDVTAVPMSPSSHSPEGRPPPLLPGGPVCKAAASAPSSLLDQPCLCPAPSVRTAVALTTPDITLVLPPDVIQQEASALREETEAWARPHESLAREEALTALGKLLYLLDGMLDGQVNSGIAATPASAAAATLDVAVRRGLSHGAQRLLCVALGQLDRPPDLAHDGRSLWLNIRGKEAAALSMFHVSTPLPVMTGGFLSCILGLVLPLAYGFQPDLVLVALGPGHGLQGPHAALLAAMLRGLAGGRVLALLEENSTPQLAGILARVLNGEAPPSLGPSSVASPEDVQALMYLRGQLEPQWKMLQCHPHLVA
The assay is described as follows: HDAC enzyme inhibition assay, HDAC10. The assay is classed as biochemical. As to conditions: read-out: In vitro IC50, HD10. An outline of the steps: as §1

recombinant human HDAC 2, sequence (Q92769 whole entry): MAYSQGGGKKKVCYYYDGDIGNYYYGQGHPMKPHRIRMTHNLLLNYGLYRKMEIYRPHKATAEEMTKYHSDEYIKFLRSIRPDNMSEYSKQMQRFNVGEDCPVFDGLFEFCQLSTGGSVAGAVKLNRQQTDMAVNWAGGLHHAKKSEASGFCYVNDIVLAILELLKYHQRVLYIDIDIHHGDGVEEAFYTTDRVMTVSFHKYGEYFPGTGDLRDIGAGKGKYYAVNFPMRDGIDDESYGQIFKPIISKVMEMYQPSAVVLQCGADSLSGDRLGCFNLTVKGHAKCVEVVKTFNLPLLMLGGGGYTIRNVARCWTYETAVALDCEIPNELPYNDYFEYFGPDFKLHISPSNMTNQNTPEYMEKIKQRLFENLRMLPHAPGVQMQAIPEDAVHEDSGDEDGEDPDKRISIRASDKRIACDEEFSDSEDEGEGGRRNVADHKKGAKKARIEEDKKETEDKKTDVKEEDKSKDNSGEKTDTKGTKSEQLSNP

On to `CCCC(=O)[O-].[Na+]` [NaB, sodium butyrate], for which the IC50 on recombinant human HDAC 3 amounted to 126 µM; at recombinant human HDAC 1 it was 330 µM; at recombinant human HDAC 2, 118 µM; on recombinant human HDAC 8 it was 611 µM; in assay [2] it was 565 µM; in assay [3], 543 µM. The “mean freezing at 24 hr retention test” value in the assay on contextual fear memory was found to be 12.73 s. For the same compound, in the assay with contextual fear memory, the “retention of contextual fear memory at 24 hr” value is listed as “failed to enhance retention”. The “histone H3 and H4 acetylation in whole hippocampus, 30 min” value in assay [1] (30 min after 1.2 g/kg i.p.) is “increasing at 30 min relative to vehicle”. Moreover, in assay [1] (60 min after 1.2 g/kg i.p.), the “histone H3 and H4 acetylation in whole hippocampus, 60 min” value was “returning to baseline levels”.

A word on the IC50: it is the concentration that gives 50% inhibition.
